Yeast life ext – yeast lifespan extension; S. cerevisiae growth with nicotinamide, OD615; deaD strain in restrictive glucose medium; inhibition of the nicotinamide effect, % at 10 µM; hit rate 0.68% among 130,000;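 active = inhibition above a set limit, placed 3 SD over the median of all compounds, cut at about 26% in these data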;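 also: 0% = nicotinamide-treated wells and 100% = cells grown without nicotinamide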
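Assay system: DeaD-strain S. cerevisiae. Medium: CSMM-D glucose medium, restrictive. Reagent: nicotinamide, 1.5 mM, co-present with compound. Compound: 10 µM single point, 0.25% DMSO. Schedule: culture preincubation 4 h, compound exposure 48 h, both 30 °C. Detection: absorbance at 615 nm.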
WT yeast gro inh – growth inhibition of WT yeast, mitochondrial fusion screen; mitochondrial fusion phenotypic screen, WT strain; inhibition, % at 10 µM; hit rate 2.1% among 190,000; AID 1362; in the data active = inhibition above about 58%; tested in S. cerevisiae
Yeast growth inh – reduces growth of yeast BB579 in restrictive medium. AID 804. S. cerevisiae BB579 growth, OD615, 48 h. inhibition, % at 10 µM. hit rate 0.51% among 140,000;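 active = inhibition above a set limit, 3 SD over the mean compound inhibition, cut at about 44% in these data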
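test system = yeast BB579 (DeaD) | buffer or medium = restrictive CSMM-D medium | doses = single compound dose of 10 µM, 0.25% DMSO final | times = 4 h preincubation and 48 h exposure at 30 °C | technique = culture absorbance at 615 nm | benchmarks = amphotericin B 10 µg/mL, positive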
RAM inhibit – yeast RAM network inhibition | S. cerevisiae dse1pr::URA3 reporter, 5-FOA growth OD615, 2 d; analog-sensitive cbk1-as2 kinase mutant strain | inhibition, % at 50 µM | hit rate 1.8% among 190,000;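 active = inhibition above a set limit, 3 SD over mean compound inhibition, cut at about 8.4% in these data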;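 also: 0% = DMSO-only wells with no growth and 100% = 10 µM 1-NA-PP1 full growth; inhibition rescues growth on 5-FOA so higher OD means more RAM inhibition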
KCC2 mod – modulates chloride dependent transport by human KCC2 | B-score of Tl+ flux slope (higher = more flux/activation; lower = inhibition) at 10 µM | KCC2 cells, thallium flux FluoZin-2 fluorescence | hit rate 2.2% among 190,000 | Q9H2X9;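 active = thallium flux slope and its plate-corrected score both differing from the plate sample mean at a set confidence after two filtering rounds, in either direction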;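 also: slope of fluorescence scaled to starting intensity during 10 to 20 s after thallium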
Target sequence (Q9H2X9 whole entry, looked up): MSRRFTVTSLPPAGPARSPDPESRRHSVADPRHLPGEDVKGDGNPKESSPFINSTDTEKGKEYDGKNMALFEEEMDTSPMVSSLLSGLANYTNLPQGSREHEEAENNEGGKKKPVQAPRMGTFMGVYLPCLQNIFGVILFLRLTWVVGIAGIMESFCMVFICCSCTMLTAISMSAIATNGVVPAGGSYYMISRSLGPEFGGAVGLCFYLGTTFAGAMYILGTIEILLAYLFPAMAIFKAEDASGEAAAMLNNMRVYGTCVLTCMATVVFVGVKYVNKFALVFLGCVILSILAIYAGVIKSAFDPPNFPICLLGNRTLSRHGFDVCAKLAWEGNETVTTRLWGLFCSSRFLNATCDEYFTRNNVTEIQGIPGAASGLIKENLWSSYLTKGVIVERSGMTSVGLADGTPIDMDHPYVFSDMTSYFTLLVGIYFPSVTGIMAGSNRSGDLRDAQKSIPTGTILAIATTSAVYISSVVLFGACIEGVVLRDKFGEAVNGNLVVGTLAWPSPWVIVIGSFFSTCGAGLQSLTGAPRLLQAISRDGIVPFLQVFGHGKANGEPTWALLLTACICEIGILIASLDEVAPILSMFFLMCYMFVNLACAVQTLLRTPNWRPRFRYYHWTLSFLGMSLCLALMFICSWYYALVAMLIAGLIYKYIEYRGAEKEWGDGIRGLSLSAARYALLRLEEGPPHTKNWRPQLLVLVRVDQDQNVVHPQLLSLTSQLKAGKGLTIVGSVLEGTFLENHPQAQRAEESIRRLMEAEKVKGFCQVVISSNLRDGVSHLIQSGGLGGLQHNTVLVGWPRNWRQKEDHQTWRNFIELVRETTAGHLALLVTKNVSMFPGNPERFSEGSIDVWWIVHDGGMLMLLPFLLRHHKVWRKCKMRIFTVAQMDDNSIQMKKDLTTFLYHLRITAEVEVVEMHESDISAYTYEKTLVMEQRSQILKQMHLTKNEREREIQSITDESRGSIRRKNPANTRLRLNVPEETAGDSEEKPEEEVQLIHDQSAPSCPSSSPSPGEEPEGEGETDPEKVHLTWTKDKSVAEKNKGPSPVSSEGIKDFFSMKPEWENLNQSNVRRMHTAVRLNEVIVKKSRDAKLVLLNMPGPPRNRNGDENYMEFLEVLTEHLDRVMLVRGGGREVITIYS
Active calls of the source: *; . = no result shown. Shown are actives, neighbours in structure and some others; about 5.5% of the full set was active somewhere.

SMILES	Yeast life ext	WT yeast gro inh	Yeast growth inh	RAM inhibit	KCC2 mod
COc1ccc(C(=O)Nc2ccc3c(c2)nc(CN2CCCC2)n3C)cc1	.	-8	.	3	0.64
CCOC(=O)CSc1c(-c2cccs2)[nH]c2ccccc12	-6	64*	-45	4	-1.2
O=C(NCCNC(=O)c1cc(OCC(F)(F)F)ccc1OCC(F)(F)F)Nc1ccccc1	-7	6	-45	8.7*	-0.9
COc1cc(/C=C2\SC(=S)N(Nc3ncc(C(F)(F)F)cc3Cl)C2=O)ccc1O	-15	83*	-35	2	-0.65
C(=N\Nc1nc(N2CCCCC2)nc(N2CCCCC2)n1)/c1c[nH]c2ccccc12	.	63*	.	0	.
CCNC(=S)N1CCN(c2ccc([N+](=O)[O-])cc2)CC1	-15	-5	15	0	1.9
O=C(CSc1nc2ccccc2c(=O)n1-c1ccccc1Cl)Nc1cccc(S(=O)(=O)N2CCOCC2)c1	7	3	-39	5	-1.6
C/C=C(\C)C(=O)NNC(=O)c1sc(-c2ccccc2)nc1C	.	.	.	.	1.5
Cc1cc(/C=N/n2cnnc2)c(C)n1-c1ccc(OCc2ccc(Cl)cc2)cc1	-7	66*	8	1	0.066
CCOC(=O)Nc1ccc(C)cc1Br	-35	15	-51	1	.
CCCCC1C(=O)N(c2ccccc2)N(c2ccccc2)C1=O	28*	-1	-24	2	-0.83
CC(=O)c1cccc(NC(=S)NC(=O)c2ccccc2C)c1	.	19	.	3	2.7
CCNc1nc(NCC)nc(SCCOC(=O)COc2ccc(Cl)cc2Cl)n1	-7	77*	-43	0	-1.6
CC(NS(=O)(=O)c1cccc(Cl)c1)C(=O)Nc1ccc(-c2nc3ccccc3s2)cc1 (configuration not stated)	-4	10	-41	3	0.63
COc1cccc(C(=O)Oc2cc(N)n(S(=O)(=O)c3ccc(C)cc3)n2)c1OC	68*	-7	-37	9.1*	-2.4
NC(=O)c1ccc(N=Cc2ccc([N+](=O)[O-])s2)cc1	-11	6	100*	-1	0.049
O=C(c1ccco1)n1nc(-c2ccccc2)nc1NCc1ccco1	-3	-7	-34	3	0.47
c1ccc2c(c1)OCCOCCOCCOCCOCCOc1ccccc1OCCOCCOCCO2	1	-6	-27	1	-1
C=CCn1c(SCC(=O)Nc2ccc(C(=O)OC(C)C)cc2)nnc1-c1cccs1	-9	15	-6	8.7*	-0.061
CCN(CC)C(=O)CC(c1cc(OC)c(OC)c(OC)c1)c1c(OC)cc(OC)c2c(-c3ccccc3)cc(=O)oc12 (configuration not stated)	.	.	.	.	-1.3
O=C(O)c1c[nH]c(=S)n1-c1ccc(F)cc1	103*	-7	-33	1	1.5
O=C(NCCc1ccccc1)c1cc(S(=O)(=O)N2CCOCC2)ccc1F	-6	-6	-16	2	-2.3
CC(Sc1nc(-c2ccc(F)cc2)cs1)C(=O)Nc1ccc(Cl)cn1 (configuration not stated)	2	22	-26	10*	1.5
FC(F)(F)c1cc(C(F)(F)F)c2ccc(N3CCN(c4ccc(Cl)cc4)CC3)nc2n1	-20	12	-49	1	-0.31
Cc1ccc(Nc2nc3nonc3[nH]c2=O)cc1Cl	.	64*	.	1	-4.6
SMILES	Yeast life ext	WT yeast gro inh	Yeast growth inh	RAM inhibit	KCC2 mod
Cc1cccc(NS(=O)(=O)c2ccc(C3CCCCC3)cc2)c1	-2	74*	-27	5	-0.78
Cc1nc(N2CCOCC2)c2oc3ccccc3c2n1	-18	32	-20	3	.
O=C(NCc1cccs1)c1nc2c(nnn2Cc2ccccc2Cl)c(=O)[nH]1	-7	-7	-19	2	-2.7*
CCn1c2ccccc2c2cc(CNCc3ccc(OC)cc3OC)ccc21	.	84*	.	0	0.41
O=C(OCc1cc(Cl)ccc1OC(F)F)c1cncc(Br)c1	.	60*	.	2	0.48
CC(C)=C1C2CCC1C(C(=O)Nc1sc(C)c(-c3ccc(C(C)C)cc3)c1C(N)=O)C2C(=O)O (configuration not stated)	2	62*	-35	4	-1.6
COc1cc(/C=C(\C#N)c2nc3ccccc3s2)cc([N+](=O)[O-])c1O	.	67*	.	7	-1.8
COc1ccc(CCN2C(=O)N(c3ccc(OC)cc3)C(=O)C2CC(=O)Nc2ccccc2)cc1 (configuration not stated)	.	13	.	9.1*	-0.018
Cc1ccccc1Nc1nnc(SCC(=O)Nc2ccccc2[N+](=O)[O-])s1	-3	18	-39	8.7*	-3
N#CCCn1nc(-c2ccc([N+](=O)[O-])cc2)cc1Nc1ccccc1NC(=O)C(F)(F)F	8	0	-13	1	-0.56
Cc1cc(C)nc(-n2cc(C(=O)c3cc(F)ccc3O)cn2)n1	30*	15	-28	-2	0.074
O=[N+]([O-])c1ccc(N/N=C/c2c[nH]c3ccccc23)cc1	-2	87*	-45	2	0.24
CC1=NN(C(=O)c2csc(C(C)C)c2)C(O)(C(F)(F)F)C1 (configuration not stated)	-1	-15	-13	0	0.73
CCOC(=O)C1=C(CC)Nc2ccccc2N/C1=N\S(=O)(=O)c1ccc2ccccc2c1	.	72*	.	7	-1.3
C=CCN(CC=C)C(=S)NC(=O)c1ccc(C)c(Br)c1	16	51	22	1	45*
COc1ccccc1NS(=O)(=O)c1cc([N+](=O)[O-])ccc1N/N=C/c1c[nH]c2ccccc12	-1	34	5	10*	-0.013
[O-]/[N+](=C\c1ccncc1)c1ccc(Br)cc1	-1	0	-72	3	1.1
Nc1cc(C(=O)N/N=C/c2cccc([N+](=O)[O-])c2)n[nH]c1=O	.	.	.	.	-0.18
CC(C)NC(=O)CN(c1cccc(Br)c1)S(C)(=O)=O	0	7	-54	0	1.1
CCOC(=O)c1c(NC(=O)Cc2cccs2)sc(C(=O)NC2CCCCC2)c1C	-2	1	-26	5	0.55
Cc1ccc(NC(=O)Cn2sc3nc(C)cc(C)c3c2=O)c(Cl)c1	.	.	.	.	-0.55
CC1=NN(c2ccccc2)C(=O)/C1=C\c1cc(C)n(C)c1C	.	.	.	.	-0.02
CC(C)(C)c1nc(SCC(=O)N2CCCC2)c2ccccc2n1	.	-4	.	1	-0.026
CN(C)c1ccc(/C=C2\CCC/C(=C\c3ccccc3)C2=O)cc1	3	0	-37	9.0*	-0.44
O=C(O)CCN1CC2([N+](=O)[O-])C=CC(=O)C([N+](=O)[O-])(C1)C2CC(=O)c1ccccc1 (configuration not stated)	5	10	-21	3	-0.13
O=[N+]([O-])c1ccc(/C=N/Nc2nc(N3CCCCC3)nc(N3CCCCC3)n2)o1	-5	70*	-6	-2	-1.5
CCOC(=O)c1c(NC(=O)C(Sc2ccccc2)c2ccccc2)sc(C(N)=O)c1C (configuration not stated)	-4	6	-52	4	0.31
O=C(Nc1cnc2ccccn2c1=O)c1ccc(Cl)cc1Cl	.	6	.	0	0.2
Cc1cc(C)cc(-n2c(C)cc(/C=C3\C(=N)N4N=C(CC(C)C)SC4=NC3=O)c2C)c1	1	-2	-32	5	0.93
